Source: PubChem BioAssay
An excerpt weighted towards active compounds, which were near 2.3% of everything screened.
TRPC6 act: mouse TRPC6 channel activators, primary screen, cell-based, HEK293, membrane potential dye; Short transient receptor potential channel 6 (Mus musculus), Q61143; HEK293-TRPC6 membrane potential dye fluorescence; active compounds read high; B-score at 10 µM; hit rate 0.13% among 310,000; AID 2550, 2010;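 active = B-score of the integrated fluorescence ratio above library mean plus 3 SD, and starting fluorescence ratio within library mean plus 5 SD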;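 also: higher score means more depolarization so channel activation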
Target sequence (Q61143 whole entry, looked up): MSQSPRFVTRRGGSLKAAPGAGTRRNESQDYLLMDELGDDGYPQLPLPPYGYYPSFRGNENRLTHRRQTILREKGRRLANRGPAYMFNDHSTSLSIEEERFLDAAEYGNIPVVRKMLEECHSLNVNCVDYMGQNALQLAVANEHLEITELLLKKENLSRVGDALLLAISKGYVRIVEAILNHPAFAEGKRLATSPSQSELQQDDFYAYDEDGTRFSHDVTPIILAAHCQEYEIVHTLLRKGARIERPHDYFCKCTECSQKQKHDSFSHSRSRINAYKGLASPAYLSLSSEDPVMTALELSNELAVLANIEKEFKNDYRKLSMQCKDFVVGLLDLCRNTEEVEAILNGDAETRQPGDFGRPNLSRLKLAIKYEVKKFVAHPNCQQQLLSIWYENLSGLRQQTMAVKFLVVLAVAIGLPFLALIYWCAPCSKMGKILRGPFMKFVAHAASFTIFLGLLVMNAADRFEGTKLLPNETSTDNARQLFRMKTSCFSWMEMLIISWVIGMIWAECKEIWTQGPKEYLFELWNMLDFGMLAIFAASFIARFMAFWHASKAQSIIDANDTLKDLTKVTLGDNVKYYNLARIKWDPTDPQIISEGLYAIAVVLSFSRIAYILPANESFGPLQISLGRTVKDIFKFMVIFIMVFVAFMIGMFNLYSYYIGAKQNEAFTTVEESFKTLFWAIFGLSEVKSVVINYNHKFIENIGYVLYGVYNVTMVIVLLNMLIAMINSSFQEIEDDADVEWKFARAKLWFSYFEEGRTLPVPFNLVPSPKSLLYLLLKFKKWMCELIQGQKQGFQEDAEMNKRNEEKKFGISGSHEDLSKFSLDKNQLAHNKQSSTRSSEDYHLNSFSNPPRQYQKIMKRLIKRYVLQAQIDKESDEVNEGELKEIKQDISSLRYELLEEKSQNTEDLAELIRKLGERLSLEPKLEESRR
TRPC4 PAM: positive allosteric modulators of TRPC4, primary screen, cell-based, mouse TRPC4beta, HEK293 mu-opioid, Fluo-4 calcium; Short transient receptor potential channel 4 (Mus musculus), Q9QUQ5; DAMGO EC20, Fluo-4 Ca2+ flux; active compounds read high; hit rate 0.42% among 310,000; B-score at 10 µM; AID 2227, 2009;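 active = B-score of calcium response area above 5 SD of library B-scores, with initial fluorescence ratio within 5 SD of library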;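 also: B-score of integrated fluorescence ratio over time as area under calcium response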
TRPC6 inhibitor: mouse TRPC6 channel inhibitors, primary screen, cell-based, HEK293, membrane potential dye | ACh-evoked depolarization; active compounds read low | hit rate 1.1% among 310,000 | Short transient receptor potential channel 6 (Mus musculus), Q61143 | B-score at 10 µM | AID 2553, 2010;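 active = B-score under library mean minus 3 SD, initial fluorescence not abnormally high, positive integrated signal ratio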;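 also: B-score derived from integrated fluorescence ratio over the kinetic read; more negative B-score means stronger inhibition of depolarization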
TRPC4 agonist: activators of mouse TRPC4 channel, primary screen, Fluo4 calcium, HEK293 TRPC4beta/mu-opioid cells. Short transient receptor potential channel 4 (Mus musculus), Q9QUQ5. Fluo4 calcium fluorescence; active compounds read high. B-score at 10 µM. hit rate 0.49% among 310,000. AID 2237, 2010;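 active = B-score above 5 SD of library B-scores, and initial fluorescence ratio not above library mean plus 5 SD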;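 also: positive B-score marks a calcium rise read as TRPC4 activation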
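Assay system: HEK293 cells stably co-expressing mouse TRPC4beta and mu-opioid receptor / Timing: Fluo4 dye loading 45 min at room temperature, 110 s recording / Signal: Fluo4 calcium-sensitive dye fluorescence, kinetic, 1 Hz baseline / Read-out: integrated baseline-normalised fluorescence ratio, converted to per-well B score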
TRPC4 inh: inhibitors of mouse TRPC4 channel, primary screen, Fluo4 calcium, HEK293 TRPC4beta/mu-opioid cells | Short transient receptor potential channel 4 (Mus musculus), Q9QUQ5 | DAMGO-evoked Fluo4 calcium flux; active compounds read low | B-score at 10 µM | hit rate 0.39% among 300,000 | AID 2247, 2010;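 active = B-score over 3 SD under the library average, no early fluorescence shift, positive overall ratio signal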
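Assay system: HEK293 cells with stable TRPC4beta plus mu-opioid receptor expression. Dosing: single dose. Measured by: Fluo4 Ca2+ flux fluorescence. Also added: DAMGO in two steps, submaximal then maximal. Read-out: B score from integrated Fluo4 fluorescence ratio.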
HEK293 TRPC6 ctr: parental HEK293 membrane potential modulation, confirmation, counter-screen for TRPC6 modulator project, cell-based; shares compounds with TRPC6 inhibitor; membrane potential dye fluorescence; membrane potential signal change, % at 10 µM; hit rate 51% among 2,400;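 active = membrane potential signal moves up or down beyond 5 SD from buffer-only wells, on both duplicate plates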
HEK293 MPD ctr 2: parental HEK293 nonspecific activity of TRPC6 modulators, second screen | AID 488926 | membrane potential dye fluorescence; after compound, maximal acetylcholine stimulation | shares compounds with TRPC6 inhibitor | hit rate 14% among 2,400 | inhibition, % at 10 µM;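 active = membrane potential signal drops by more than 5 SD from the mean control signal, in both duplicate plates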;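 also: plate controls were acetylcholine ECmax control wells for no effect and buffer only wells for full effect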
TRPC4/MOR mod: TRPC4 modulation by TRPC6 hit compounds, confirmation, selectivity assay for TRPC6 modulator project, cell-based, HEK293 TRPC4/mu-opioid, membrane potential dye, mouse. percent change from control (negative = decrease, positive = increase), % at 10 µM. shares compounds with TRPC6 inhibitor. hit rate 69% among 2,400. membrane potential fluorescence;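 active = membrane potential signal moved up or down beyond 5 SD of buffer control wells, in both duplicate plates, actives on both sides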;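 also: plate controls were assay buffer wells for no effect and DAMGO maximal-effect wells for full effect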
TRPC4/MOR inh 2: mouse TRPC4 off-target activity of TRPC6 modulators, second screen; inhibition, % at 10 µM; hit rate 55% among 2,400; HEK293 TRPC4/mu-opioid, membrane potential dye fluorescence; stimulated with maximal-effect DAMGO; shares compounds with TRPC6 inhibitor;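 active = drop in membrane potential signal beyond 5 SD of the control wells in both duplicate plates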;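 also: TRPC4 counter screen for TRPC6 hits run under conditions tuned for TRPC6 not TRPC4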
TRPC6 inh conf: mouse TRPC6 channel inhibitors, confirmation, HEK293 cells, membrane potential dye, duplicate; AID 488960, 2010; hit rate 43% among 3,300; ACh-evoked depolarization; inhibition, % at 10 µM; shares compounds with TRPC6 inhibitor;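 active = fluorescence ratio falls more than 5 SD below the full-stimulation control mean, in both duplicate runs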;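 also: integrated fluorescence ratio of peak minus minimum over baseline after agonist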
TRPC6 act confirm: mouse TRPC6 channel activators, confirmation, HEK293 cells, membrane potential dye, duplicate; shares compounds with TRPC6 inhibitor; HEK293-TRPC6 membrane potential dye fluorescence, FDSS; activation, % at 10 µM; hit rate 11% among 2,800; AID 488961, 2010;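 active = ratio signal rise beyond 5 SD above unstimulated control wells' mean, seen in both duplicate runs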;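 also: plate controls were buffer EC0 wells for no effect and acetylcholine ECmax response for full effect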
Active calls of the source: *; i = inactive; · = no result shown.

SMILES	TRPC6 act	TRPC4 PAM	TRPC6 inhibitor	TRPC4 agonist	TRPC4 inh	HEK293 TRPC6 ctr	HEK293 MPD ctr 2	TRPC4/MOR mod	TRPC4/MOR inh 2	TRPC6 inh conf	others
CCc1cc(-c2[nH]ncc2-c2nc3ccccc3n2C)c(O)cc1O	i	i	i	i	i	·	·	·	·	·
O=C(NCCCN1CCCCCC1)C1CCCN(S(=O)(=O)c2cccc3nsnc23)C1 (stereo not given)	i	i	i	i	i	·	·	·	·	·
Cc1ccc(S(=O)(=O)/C(C#N)=C/c2c(N3CCN(C)CC3)nc3c(C)cccn3c2=O)cc1	i	i	-6.8*	i	i	i	i	-17%*	83%*	i	TRPC6 act confirm=i
COC(=O)[C@@]12CCCCN1[C@H](c1ccc(-c3ccc(F)cc3)cc1)[C@@H]1C(=O)N(C)C(=O)[C@@H]12	i	i	i	i	i	·	·	·	·	·
CCOC(=O)N1CCN(C(=O)CSc2ccc(-c3cccnc3)nn2)CC1	i	i	i	i	i	·	·	·	·	·
O=S(=O)(NC1CCN(Cc2ccccc2)CC1)c1ccc2ccccc2c1	i	i	i	i	i	·	·	·	·	·
CCN(CC)S(=O)(=O)c1cccc(NC(=O)CNC2CCCCCC2)c1	i	i	-6.5*	i	i	i	i	i	66%*	43%*	TRPC6 act confirm=i
O=C(Cn1cnc2ccccc2c1=O)Nc1nnc(SCc2ccc(Cl)cc2)s1	i	i	i	i	i	·	·	·	·	·
COc1cccc(N=Nc2c(N)[nH]n3c(=O)cc(-c4ccccc4)nc23)c1	i	i	-5.3*	i	i	i	i	-20%*	66%*	i	TRPC6 act confirm=i
CCN(CC)CCCN(C(=O)c1cccc(C)c1)c1nc(-c2ccc(OC)cc2)cs1	i	i	-6.1*	i	i	i	i	-14%*	86%*	83%*	TRPC6 act confirm=i
OCCNc1cc(Cl)ncn1	i	i	i	i	i	·	·	·	·	·
Cc1ccn2c(Nc3ccccc3C)c(-c3ccccn3)nc2c1	i	i	-5.7*	i	i	-130%*	i	-27%*	81%*	i	TRPC6 act confirm=i
Cc1nn(-c2cc(C)c3ccccc3n2)c2c1CCC2	i	i	-5.4*	i	i	i	i	i	i	i	TRPC6 act confirm=i
COCCn1c(=N)c(C(=O)NCc2ccco2)cc2c(=O)n3cc(C)ccc3nc21	i	i	-8.2*	i	·	422%*	120%*	-74%*	40%*	50%*	TRPC6 act confirm=i
Cc1cc(F)ccc1S(=O)(=O)N1CCCOC1CNC(=O)C(=O)NCCCN1CCOCC1 (stereo not given)	i	i	i	i	i	·	·	·	·	·
O=C(COC(=O)c1ccccc1[N+](=O)[O-])NCCCc1ccccc1	i	i	i	i	i	·	·	·	·	·
Cc1ccc(Nc2nc(N)c3ccccc3n2)cc1C	i	i	-12*	i	i	-94%*	65%*	-36%*	78%*	66%*	TRPC6 act confirm=i
Cn1c(-c2ccc3c(c2)OCO3)cnc1NCc1ccccc1	i	i	-5.8*	i	i	i	i	i	56%*	36%*	TRPC6 act confirm=i
COc1ccc(-c2cc(C#N)nc(N3CCN(C)CC3)n2)cc1	i	i	i	i	i	·	·	·	·	·
COc1cccc(NC(=O)CCCn2nc(C)c3c(C)n(-c4ccccc4)nc3c2=O)c1	i	i	i	i	i	·	·	·	·	·
CCN(CC)CCCN(C(=O)c1ccc(Br)cc1)c1nc(-c2ccc(OC)cc2)cs1	i	i	-6.2*	i	i	i	i	i	72%*	53%*	TRPC6 act confirm=i
CC(=O)N=c1n(C)c2ccccc2n1CCOc1ccccc1	i	i	i	i	i	·	·	·	·	·
O=C(N[C@@H]1CCC(=O)N(CC[C@H](Oc2ccccc2)c2ccccc2)CC1)OCc1ccccc1	i	i	i	i	i	·	·	·	·	·
Cc1ccc(O)c(CNCCNCc2cc(C)ccc2O)c1	i	i	-6.4*	i	i	161%*	i	16%*	82%*	44%*
CC(=O)Nc1ccc(CN2CCc3c([nH]c4ccccc34)C2c2ccccn2)cc1 (stereo not given)	i	i	-7.3*	54*	i	i	i	66%*	70%*	i	TRPC6 act confirm=i
CN1CCN(c2nc(-c3cccc([N+](=O)[O-])c3)nc3ccccc23)CC1	i	i	-6.1*	i	i	-206%*	i	-43%*	63%*	54%*	TRPC6 act confirm=i
Cc1c(-c2ccccc2)nc2ccccc2c1C(=O)O	i	i	i	i	i	·	·	·	·	·
COc1ccccc1Nc1nnc(SCC(=O)NC(=O)Nc2ccc3c(c2)OCCO3)s1	i	i	i	i	i	·	·	·	·	·
